Test results: ChEMBL document CHEMBL4177720, “Towards smart biocide-free anti-biofilm strategies: Click-based synthesis of cinnamide analogues as anti-biofilm compounds against marine bacteria” (Bioorg Med Chem Lett, 2018)

How the values were obtained:
[1] = system: Paracoccus sp.; experiment: Anti-biofilm activity against Paracoccus sp. 4M6 assessed as inhibition of bacterial adhesion incubated for 15 hrs at 20 degC by Syto 61 dye based fluorimetric assay; type: functional; settings: Paracoccus sp. (in: a-proteobacteria), 4M6, 15 h
Procedure, shortened: (§1)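 Cells were grown in VNSS at 20°C to stationary phase, centrifuged, and resuspended in artificial sea water (ASW) to OD600 0.2-0.4. Suspension (100 µL) plus 100 µL diluted compound, in triplicate, with ASW-only adhesion control, was held 15 h at 20°C. After three 36 g/L NaCl washes, adhered cells were stained 10 min at room temperature with 40 µmol/L Syto 61. Fluorescence read at ex 615/em 670 nm; EC50 from dose-response fit.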

[2] = system: Pseudoalteromonas lipolytica; experiment: Anti-biofilm activity against Pseudoalteromonas lipolytica TC8 assessed as inhibition of bacterial adhesion incubated for 15 hrs at 20 degC by Syto 61 dye based fluorimetric assay; type: functional, organism-based; settings: TC8, 15 h; procedure, shortened: as §1
[3] = system: Pseudoalteromonas ulvae; experiment: Anti-biofilm activity against Pseudoalteromonas ulvae TC14 assessed as inhibition of bacterial adhesion incubated for 15 hrs at 20 degC by Syto 61 dye based fluorimetric assay; type: functional, organism-based; settings: TC14, 15 h; procedure, shortened: as §1
[4] = system: Pseudoalteromonas ulvae; experiment: Effect on cell viability of Pseudoalteromonas ulvae TC14 at 100 uM measured every hr during 6 hrs by resazurin based assay; type: organism-based
Procedure, shortened: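 Exponential-phase cells (VNSS, 20°C, 120 rpm) were resuspended in VNSS to OD600 0.1. 20 µL inoculated into 180 µL compound in VNSS, triplicate, at 100 µM, with solvent and medium controls. OD600 was read hourly for 6 h. Resazurin (50 µM) was then added, and fluorescence after 2 h gave percent viability versus untreated.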

[5] = system: Pseudoalteromonas ulvae; experiment: Effect on cell growth of Pseudoalteromonas ulvae TC14 at 100 uM measured every hr during 6 hrs by turbidity (OD600) measurement

SMILES	EC50 [1] [µM]	EC50 [2] [µM]	EC50 [3] [µM]	Activity [4]	Activity [5]
COc1cccc(CCNC(=O)c2cn(-c3cccc(OC)c3)nn2)c1	226	> 300	80.6		
O=C(/C=C/c1ccc(O)cc1)NCCc1ccc(O)cc1 [N-P-COUMAROYL TYRAMINE]	> 300	> 300	75.5		
COc1ccc(CCNC(=O)c2cn(-c3cccc(OC)c3)nn2)cc1	216	> 300	11.4	Non-Toxic	Non-Toxic
COc1cccc(-n2cc(C(=O)NCCc3ccc(O)cc3)nn2)c1	> 300	276	204		
CC1(C)S[C@@H]2[C@H](NC(=O)[C@H](N)c3ccccc3)C(=O)N2[C@H]1C(=O)O [AMPICILLIN]				Toxic	

More lines, main results first:

EC50 [1] [µM]	EC50 [2] [µM]	EC50 [3] [µM]	SMILES	Activity [4]	Activity [5]
154	> 300	73.7	COc1cccc(-n2cc(C(=O)NCCc3ccc(OC)c(OC)c3)nn2)c1		
220	> 300	115	COc1ccc(-n2cc(C(=O)NCCc3ccc(O)cc3)nn2)cc1		
260	> 300	11.3	COc1ccc(CCNC(=O)c2cn(-c3ccc(OC)cc3)nn2)cc1	Non-Toxic	Non-Toxic
162	> 300	54.6	COc1ccc(-n2cc(C(=O)NCCc3ccc(OC)c(OC)c3)nn2)cc1	Non-Toxic	Non-Toxic
214	142	52.3	COc1ccc(-n2cc(C(=O)NCCc3cccc(OC)c3)nn2)cc1		Non-Toxic
